Assay results from different studies.
Protocols differ between the studies behind these lines.
Cell line: A549
Observed: cell growth or viability

With `O=C(N/N=C1\C(=O)N(Cc2ccccc2)c2ccc(Br)cc21)c1cc2ccccc2[nH]1` the IC50 was 650 nM.
`Nc1cc(I)c(I)cc1N` has an IC50 of 25000 nM (72 h).
With `C=CCc1cc(OC)c2c(c1)OCO2` the IC50 was 359000 nM (SRB).
`N.N.[Cl][Pt][Cl]` has an IC50 of 5350 nM (MTT; 24 h).
With `CSC(=NNC(=O)c1ccc(Cl)c(Cl)c1)SC` the IC50 was 69000 nM (MTT; 5 days).
`CC[C@@]1(OC(=O)Cc2c(C)n(C(=O)c3ccc(Cl)cc3)c3ccc(OC)cc23)C(=O)OCc2c1cc1n(c2=O)Cc2cc3cc4c(cc3nc2-1)OCO4` has an IC50 of 263 nM (MTT).
With `N#Cc1ccc(CN2C(=O)/C(=N\NC(=O)c3cc4ccccc4[nH]3)c3ccccc32)cc1` the IC50 was 2130 nM.
For `N.N.[Cl][Pt][Cl]`, the IC50 was 9240 nM (MTT; 48 h).
With `O=C(N/N=C1\C(=O)N(Cc2ccc(Cl)cc2)c2ccccc21)c1cc2ccccc2[nH]1` the IC50 was 1050 nM.
`Nc1cc(Br)c(Br)cc1N` has an IC50 of 75000 nM (72 h).
For `CCC1(OC(=O)C(C)c2ccc3cc(OC)ccc3c2)C(=O)OCc2c1cc1n(c2=O)Cc2cc3cc4c(cc3nc2-1)OCO4` (centres unmarked), the IC50 was 471 nM (MTT).
`O=C(N/N=C1\C(=O)N(Cc2ccccc2)c2ccccc21)c1cc2ccccc2[nH]1` gave an IC50 of 1060 nM.
For `CC[C@@]1(OC(=O)[C@H](C)N)C(=O)OCc2c1cc1n(c2=O)Cc2cc3cc4c(cc3nc2-1)OCO4`, the IC50 was 40 nM (MTT).
For `CC1=C(O)C(=O)C=C2C1=CC=C1[C@@]2(C)CC[C@@]2(C)[C@@H]3C[C@](C)(C(=O)OCCCn4cc(C=O)c5ccccc54)CC[C@]3(C)CC[C@]12C`, the IC50 was 7830 nM (MTT; 48 h).
The IC50 of `CC[C@@]1(OC(=O)[C@@H](N)C(C)C)C(=O)OCc2c1cc1n(c2=O)Cc2cc3cc4c(cc3nc2-1)OCO4` is reported as 89 nM (MTT).
The IC50 of `COc1c2c(cc3c1OCO3)[C@]13C=C[C@H](OC)C[C@@H]1[N@](C2)C[C@H]3OC(=O)c1ccoc1` is reported as greater than 10000 nM (WST-1).
The IC50 of `CC[C@@]1(OC(=O)C(C)c2cccc(C(=O)c3ccccc3)c2)C(=O)OCc2c1cc1n(c2=O)Cc2cc3cc4c(cc3nc2-1)OCO4` (some centres unmarked) is reported as 289 nM (MTT).
For `O=C(N/N=C1\C(=O)N(Cc2ccccc2)c2ccc(Cl)cc21)c1cc2ccccc2[nH]1`, the IC50 was 1330 nM (72 h).
`CC[C@@]1(O)C(=O)OCc2c1cc1n(c2=O)Cc2cc3cc4c(cc3nc2-1)OCO4` has an IC50 of 29 nM (MTT; 72 h).
`COc1ccc2c(c1)[nH]c1c(C)nccc12` gave an IC50 of 19400 nM (MTT; 72 h).
